Assay results of several laboratories.
≈ marks a conversion by molar mass, not a printed value.

Cc1cc(C#N)cc(C)c1Oc1nc(Nc2ccc(C#N)cc2)nc(N)c1Br — thermodynamic solubility (FaSSIF; 24 h; pH 6.5): 0.52 µg/mL
N#C/C(=C\c1c[nH]nc1-c1cccc(Br)c1)C(=O)O — kinetic solubility (PBS; 24 h; pH 7.4): 0.1 µM (≈ 0.0318 µg/mL)
Cn1cncc1[C@@](N)(c1ccc(Cl)cc1)c1ccc2c(c1)c(-c1cccc(Cl)c1)cc(=O)n2C — solubility (FeSSIF; pH 5; 37 °C): 448 µg/mL (≈ 915 µM)
CC1(F)CN(C(=O)Cn2c(=O)c(C(=O)NCc3ccc(Cl)cc3)cc3nc(N4CCN(CC(=O)O)C4=O)cnc32)C1 — thermodynamic solubility (aqueous buffer; 24 h; pH 7.4; 37 °C): 5660 µM
CCNC(=O)c1cnn(-c2ccc(-n3ccc(Cl)c(Cl)c3=O)cc2)c1C(F)(F)F — kinetic solubility (PBS; 24 h; pH 7.4): 0.2 µM (≈ 0.089 µg/mL)
CCn1cc(C2CC2)c2c(Cc3cnc(C(F)(F)F)c(Cl)c3)n(C)nc2c1=O — kinetic solubility (nephelometry; aqueous buffer; 30 min; pH 6.5): 50 to 100 µM (≈ 20.5 to 41.1 µg/mL)
CN(C)C(=O)CN1CCN(c2cnc3c(cc(C(=O)NCc4ccc(Cl)cc4)c(=O)n3CC(=O)N3CC(C)(F)C3)n2)C1=O — thermodynamic solubility (aqueous buffer; 24 h; pH 7.4; 37 °C): < 1.56 µM
CC[C@@](N)(c1cnc(C(F)(F)F)c(Cl)c1)c1c2ncn(C3CC3)c(=O)c2nn1C — kinetic solubility (nephelometry; aqueous buffer; 30 min; pH 6.5): 80 to 160 µM (≈ 34.1 to 68.3 µg/mL)
CCNCc1cnn(-c2ccc(-n3ccc(Cl)c(Cl)c3=O)cc2)c1C(F)(F)F — kinetic solubility (PBS; 24 h; pH 7.4): 144 µM (≈ 62.1 µg/mL)
CCn1cc(C2CC2)c2c(Cc3ccc(C(F)(F)F)nc3)n(C)nc2c1=O — kinetic solubility (nephelometry; aqueous buffer; 30 min; pH 6.5): 130 to 260 µM (≈ 48.9 to 97.9 µg/mL)
C[C@H]1COC2=C1C(=O)C(=O)c1c2ccc2c1CCCC2(C)C — thermodynamic solubility (PBS; 24 h; pH 7.4; 25 °C): 18.3 µg/mL
Cn1nc2c(=O)n(C3CC3)ccc2c1[C@](C)(O)c1cnc(C(F)(F)F)c(Cl)c1 — kinetic solubility (nephelometry; aqueous buffer; 30 min; pH 6.5): 80 to 160 µM (≈ 33 to 66 µg/mL)
O=C(O)c1cn(-c2ccc(-c3ccc(C(=O)N4CCNCC4)cc3)cc2)cc(O)c1=O — kinetic solubility (aqueous buffer; pH 7.4): 290 µM (≈ 122 µg/mL)
CCn1cc(C2CC2)c2c(Cc3ccc(C(F)(F)F)c(F)c3)n(C)nc2c1=O — kinetic solubility (nephelometry; aqueous buffer; 30 min; pH 6.5): 16 to 32 µM (≈ 6.29 to 12.6 µg/mL)
CC1(F)CN(C(=O)Cn2c(=O)c(C(=O)NCc3ccc(Cl)cc3)cc3nccnc32)C1 — thermodynamic solubility (aqueous buffer; 24 h; pH 7.4; 37 °C): 52.6 µM
